Results from ChEMBL document CHEMBL1149086, “Antimalarial and antitumor evaluation of novel C-10 non-acetal dimers of 10beta-(2-hydroxyethyl)deoxoartemisinin” (J Med Chem, 2004).

Experiments:
Jurkat = assay: Inhibitory concentration against Jurkat cells; assay type: functional, cell-based; details: Homo sapiens
Outline: (§1)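 HL60 (2.5 × 10⁴/well) or Jurkat (1 × 10⁵/well) in RPMI-1640 with 10% FBS and 1% L-glutamine, 5% CO2, 37 °C. Exposed to 10⁻¹⁰–10⁻⁴ M for 72 h, final DMSO below 0.5% v/v. [3H]-thymidine (0.5 μCi) added for the final 24 h. Incorporation counted by β-scintillation.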

CCRF-CEM [1] = assay: Concentration of the drug required to achieve 50% cytotoxicity against leukemia CCRF-CEM cell line; assay type: cell-based; details: human
CCRF-CEM [2] = assay: Concentration of the drug required to achieve 50% cytotoxicity against leukemia HL-60(TB) cell line; assay type: cell-based; details: human
CCRF-CEM [3] = assay: Concentration required to achieve total growth inhibition against leukemia CCRF-CEM cell line; assay type: functional; details: Homo sapiens
COLO 205 [4] = assay: inhibition against colon COLO 205 cancer cell line; assay type: functional; details: Homo sapiens
CCRF-CEM [5] = assay: inhibition against leukemia CCRF-CEM cell line; assay type: functional; details: Homo sapiens
COLO 205 [6] = assay: Concentration of the drug required to achieve 50% cytotoxicity against colon COLO 205 cancer cell line; assay type: cell-based; details: human
COLO 205 [7] = assay: Concentration required to achieve total growth inhibition against colon COLO 205 cancer cell line; assay type: functional; details: Homo sapiens
HCT-15 [8] = assay: Concentration required to achieve total growth inhibition against colon HCT-15 cancer cell line; assay type: functional; details: Homo sapiens
HCT-15 [9] = assay: Concentration of the drug required to achieve 50% cytotoxicity against colon HCT-15 cancer cell line; assay type: cell-based; details: human
HCT-116 [10] = assay: Concentration required to achieve total growth inhibition against colon HCT116 cancer cell line; assay type: functional; details: Homo sapiens
HCT-15 [11] = assay: inhibition against colon HCT-15 cancer cell line; assay type: functional; details: Homo sapiens
HL-60 [12] = assay: inhibition against leukemia HL-60(TB) cell line; assay type: functional; details: Homo sapiens
HL-60 [13] = assay: Concentration required to achieve total growth inhibition against leukemia HL-60(TB) cell line; assay type: functional; details: Homo sapiens
HCT-116 [14] = assay: Concentration of the drug required to achieve 50% cytotoxicity against colon HCT116 cancer cell line; assay type: cell-based; details: human
HCC 2998 [15] = assay: Concentration required to achieve total growth inhibition against colon HCC2998 cancer cell line; assay type: functional; details: Homo sapiens
HCT-116 [16] = assay: inhibition against colon HCT116 cancer cell line; assay type: functional; details: Homo sapiens
HCC 2998 [17] = assay: inhibition against colon HCC2998 cancer cell line; assay type: functional; details: Homo sapiens
HCC 2998 [18] = assay: Concentration of the drug required to achieve 50% cytotoxicity against colon HCC2998 cancer cell line; assay type: cell-based; details: human
HT-29 [19] = assay: Concentration of the drug required to achieve 50% cytotoxicity against colon HT-29 cancer cell line; assay type: cell-based; details: human
HT-29 [20] = assay: inhibition against colon HT-29 cancer cell line; assay type: functional; details: Homo sapiens
HT-29 [21] = assay: Concentration required to achieve total growth inhibition against colon HT-29 cancer cell line; assay type: functional; details: Homo sapiens
KM12 [22] = assay: Concentration required to achieve total growth inhibition against colon KM12 cancer cell line; assay type: functional; details: Homo sapiens
K562 [23] = assay: Concentration required to achieve total growth inhibition against leukemia K-562 cell line; assay type: functional; details: Homo sapiens
KM12 [24] = assay: inhibition against colon KM12 cancer cell line; assay type: functional; details: Homo sapiens
KM12 [25] = assay: Concentration of the drug required to achieve 50% cytotoxicity against colon KM12 cancer cell line; assay type: cell-based; details: human
MOLT-4 [26] = assay: inhibition against leukemia MOLT-4 cell line; assay type: functional; details: Homo sapiens
LOX IMVI [27] = assay: inhibition against melanoma LOX IMVI cell line; assay type: functional; details: Homo sapiens
LOX IMVI [28] = assay: Concentration of the drug required to achieve 50% cytotoxicity against melanoma LOX IMVI cell line; assay type: cell-based; details: human
LOX IMVI [29] = assay: Concentration required to achieve total growth inhibition against melanoma LOX IMVI cell line; assay type: functional; details: Homo sapiens
MCF7 [30] = assay: Concentration required to achieve total growth inhibition against breast MCF-7 cancer cell line; assay type: functional; details: Homo sapiens
MCF7 [31] = assay: Concentration of the drug required to achieve 50% cytotoxicity against breast MCF-7 cancer cell line; assay type: cell-based; details: human
Malme-3M [32] = assay: inhibition against melanoma MALME-3M cell line; assay type: functional; details: Homo sapiens
Malme-3M [33] = assay: Concentration of the drug required to achieve 50% cytotoxicity against melanoma MALME-3M cell line; assay type: cell-based; details: human
MOLT-4 [34] = assay: Concentration required to achieve total growth inhibition against leukemia MOLT-4 cell line; assay type: functional; details: Homo sapiens
Malme-3M [35] = assay: Concentration required to achieve total growth inhibition against melanoma MALME-3M cell line; assay type: functional; details: Homo sapiens
MOLT-4 [36] = assay: Concentration of the drug required to achieve 50% cytotoxicity against leukemia MOLT-4 cell line; assay type: cell-based; details: human
NCI/ADR-RES [37] = assay: inhibition against breast NCI/ ADR-RES cancer cell line; assay type: functional; details: Homo sapiens
NCI/ADR-RES [38] = assay: Concentration of the drug required to achieve 50% cytotoxicity against breast NCI/ ADR-RES cancer cell line; assay type: cell-based; details: human
NCI/ADR-RES [39] = assay: Concentration required to achieve total growth inhibition against breast NCI/ ADR-RES cancer cell line; assay type: functional; details: Homo sapiens
PC-3 [40] = assay: Concentration of the drug required to achieve 50% cytotoxicity against prostate PC-3 cell line; assay type: cell-based; details: human
PC-3 [41] = assay: inhibition against prostate PC-3 cell line; assay type: functional; details: Homo sapiens
Plasmodium falciparum = assay: In vitro antimalarial activity against Plasmodium falciparum HB3 by [3H]hypoxanthine uptake; assay type: functional, organism-based
PC-3 [42] = assay: Concentration required to achieve total growth inhibition against prostate PC-3 cell line; assay type: functional; details: Homo sapiens
RPMI-8226 [43] = assay: Concentration of the drug required to achieve 50% cytotoxicity against leukemia RPMI-8226 cell line; assay type: cell-based; details: human
RPMI-8226 [44] = assay: Concentration required to achieve total growth inhibition against leukemia RPMI-8226 cell line; assay type: functional; details: Homo sapiens
SW-620 [45] = assay: inhibition against colon SW-620 cancer cell line; assay type: functional; details: Homo sapiens
SW-620 [46] = assay: Concentration of the drug required to achieve 50% cytotoxicity against colon SW-620 cancer cell line; assay type: cell-based; details: human
SR [47] = assay: inhibition against leukemia SR cell line; assay type: functional; details: Homo sapiens
SR [48] = assay: Concentration of the drug required to achieve 50% cytotoxicity against leukemia SR cell line; assay type: cell-based; details: human
SR [49] = assay: Concentration required to achieve total growth inhibition against leukemia SR cell line; assay type: functional; details: Homo sapiens
SW-620 [50] = assay: Concentration required to achieve total growth inhibition against colon SW-620 cancer cell line; assay type: functional; details: Homo sapiens
SK-MEL-5 [51] = assay: inhibition against melanoma SK-MEL-5 cell line; assay type: functional; details: Homo sapiens
SK-MEL-5 [52] = assay: Concentration required to achieve total growth inhibition against melanoma SK-MEL-5 cell line; assay type: functional; details: Homo sapiens
T47D [53] = assay: inhibition against breast T-47D cancer cell line; assay type: functional; details: Homo sapiens
T47D [54] = assay: Concentration of the drug required to achieve 50% cytotoxicity against breast T-47D cancer cell line; assay type: cell-based; details: human
T47D [55] = assay: Concentration required to achieve total growth inhibition against breast T-47D cancer cell line; assay type: functional; details: Homo sapiens
UACC-62 [56] = assay: inhibition against melanoma UACC-62 cell line; assay type: functional; details: Homo sapiens
UACC-62 [57] = assay: Concentration of the drug required to achieve 50% cytotoxicity against melanoma UACC-62 cell line; assay type: cell-based; details: human
UACC-62 [58] = assay: Concentration required to achieve total growth inhibition against melanoma UACC-62 cell line; assay type: functional; details: Homo sapiens
HL-60 [59] = assay: Inhibitory concentration against HL60 cells; assay type: functional, cell-based; details: Homo sapiens; outline: as §1
SK-MEL-5 [60] = assay: Concentration of the drug required to achieve 50% cytotoxicity against melanoma SK-MEL-5 cell line; assay type: cell-based; details: human
RPMI-8226 [61] = assay: inhibition against leukemia RPMI-8226 cell line; assay type: functional; details: Homo sapiens
K562 [62] = assay: inhibition against leukemia K-562 cell line; assay type: functional; details: Homo sapiens
MCF7 [63] = assay: inhibition against breast MCF-7 cancer cell line; assay type: functional; details: Homo sapiens

COP(=O)(OCC[C@H]1O[C@@H]2OC3(C)CC[C@H]4[C@H](C)CC[C@@H]([C@H]1C)[C@@]24OO3)OCC[C@H]1O[C@@H]2OC3(C)CC[C@H]4[C@H](C)CC[C@@H]([C@H]1C)[C@@]24OO3 (single isomer, unassigned)
IC50 (Jurkat): 7.7 µM | LC50 (CCRF-CEM [1]): 100 µM | LC50 (CCRF-CEM [2]): 20 µM | TGI (CCRF-CEM [3]): 30 µM | GI50 (COLO 205 [4]): < 0.01 µM | GI50 (CCRF-CEM [5]): 0.769 µM | LC50 (COLO 205 [6]): 2.59 µM | TGI (COLO 205 [7]): 0.21 µM | TGI (HCT-15 [8]): 14.4 µM | LC50 (HCT-15 [9]): 38.7 µM | TGI (HCT-116 [10]): 32.6 µM | GI50 (HCT-15 [11]): < 0.01 µM | GI50 (HL-60 [12]): < 0.01 µM | TGI (HL-60 [13]): 1 µM | LC50 (HCT-116 [14]): > 100 µM | TGI (HCC 2998 [15]): 16.4 µM | GI50 (HCT-116 [16]): 1.85 µM | GI50 (HCC 2998 [17]): 1.25 µM | LC50 (HCC 2998 [18]): 52.9 µM | LC50 (HT-29 [19]): 40 µM | GI50 (HT-29 [20]): < 0.01 µM | TGI (HT-29 [21]): 12.6 µM | TGI (KM12 [22]): 12.6 µM | TGI (K562 [23]): 1.17 µM | GI50 (KM12 [24]): < 0.01 µM | LC50 (KM12 [25]): 40 µM | GI50 (MOLT-4 [26]): < 0.01 µM | GI50 (LOX IMVI [27]): < 0.01 µM | LC50 (LOX IMVI [28]): 52.9 µM | TGI (LOX IMVI [29]): 16.4 µM | TGI (MCF7 [30]): 18.3 µM | LC50 (MCF7 [31]): 72.2 µM | GI50 (Malme-3M [32]): 0.0474 µM | LC50 (Malme-3M [33]): > 100 µM | TGI (MOLT-4 [34]): 9.8 µM | TGI (Malme-3M [35]): 32.6 µM | LC50 (MOLT-4 [36]): 33.5 µM | GI50 (NCI/ADR-RES [37]): 0.994 µM | LC50 (NCI/ADR-RES [38]): 75.5 µM | TGI (NCI/ADR-RES [39]): 22.1 µM | LC50 (PC-3 [40]): 70.3 µM | GI50 (PC-3 [41]): < 0.01 µM | IC50 (Plasmodium falciparum): 0.09 nM | TGI (PC-3 [42]): 18.8 µM | LC50 (RPMI-8226 [43]): > 100 µM | TGI (RPMI-8226 [44]): 13.7 µM | GI50 (SW-620 [45]): < 0.01 µM | LC50 (SW-620 [46]): 40 µM | GI50 (SR [47]): < 0.01 µM | LC50 (SR [48]): > 100 µM | TGI (SR [49]): 2.84 µM | TGI (SW-620 [50]): 12.6 µM | GI50 (SK-MEL-5 [51]): 0.199 µM | TGI (SK-MEL-5 [52]): 15.2 µM | GI50 (T47D [53]): < 0.01 µM | LC50 (T47D [54]): 25.6 µM | TGI (T47D [55]): < 10 µM | GI50 (UACC-62 [56]): 0.486 µM | LC50 (UACC-62 [57]): 42.9 µM | TGI (UACC-62 [58]): 18.4 µM | IC50 (HL-60 [59]): 0.143 µM | LC50 (SK-MEL-5 [60]): 38.9 µM | GI50 (RPMI-8226 [61]): < 0.01 µM | GI50 (K562 [62]): < 0.01 µM | GI50 (MCF7 [63]): 0.0503 µM
